Assay outcomes (PubChem)
Hits are enriched below; roughly 3.1% of the tested compounds scored in any of these assays.
SENP8 block-1: SENP8 protease inhibitors, primary screen, biochemical, luminescence; purified SENP8, Z-RLRGG-aminoluciferin cleavage; 1.2% of 330,000 active; inhibition, % at 10 µM; Sentrin-specific protease 8 (Homo sapiens), Q96LD8; in the data active means inhibition above about 50%
Apaf-1 inh: inhibitors of human Apaf-1 apoptosome, primary screen, biochemical, DEVD-Rh110 fluorescence, uHTS. Apoptotic protease-activating factor 1 (Homo sapiens), O14727. reconstituted apoptosome caspase-3 activity. inhibition, % at 20 µM. 0.71% of 330,000 active. AID 489030, 2010; active means inhibition of at least 40% at 20 µM
Target sequence (O14727 whole entry, looked up): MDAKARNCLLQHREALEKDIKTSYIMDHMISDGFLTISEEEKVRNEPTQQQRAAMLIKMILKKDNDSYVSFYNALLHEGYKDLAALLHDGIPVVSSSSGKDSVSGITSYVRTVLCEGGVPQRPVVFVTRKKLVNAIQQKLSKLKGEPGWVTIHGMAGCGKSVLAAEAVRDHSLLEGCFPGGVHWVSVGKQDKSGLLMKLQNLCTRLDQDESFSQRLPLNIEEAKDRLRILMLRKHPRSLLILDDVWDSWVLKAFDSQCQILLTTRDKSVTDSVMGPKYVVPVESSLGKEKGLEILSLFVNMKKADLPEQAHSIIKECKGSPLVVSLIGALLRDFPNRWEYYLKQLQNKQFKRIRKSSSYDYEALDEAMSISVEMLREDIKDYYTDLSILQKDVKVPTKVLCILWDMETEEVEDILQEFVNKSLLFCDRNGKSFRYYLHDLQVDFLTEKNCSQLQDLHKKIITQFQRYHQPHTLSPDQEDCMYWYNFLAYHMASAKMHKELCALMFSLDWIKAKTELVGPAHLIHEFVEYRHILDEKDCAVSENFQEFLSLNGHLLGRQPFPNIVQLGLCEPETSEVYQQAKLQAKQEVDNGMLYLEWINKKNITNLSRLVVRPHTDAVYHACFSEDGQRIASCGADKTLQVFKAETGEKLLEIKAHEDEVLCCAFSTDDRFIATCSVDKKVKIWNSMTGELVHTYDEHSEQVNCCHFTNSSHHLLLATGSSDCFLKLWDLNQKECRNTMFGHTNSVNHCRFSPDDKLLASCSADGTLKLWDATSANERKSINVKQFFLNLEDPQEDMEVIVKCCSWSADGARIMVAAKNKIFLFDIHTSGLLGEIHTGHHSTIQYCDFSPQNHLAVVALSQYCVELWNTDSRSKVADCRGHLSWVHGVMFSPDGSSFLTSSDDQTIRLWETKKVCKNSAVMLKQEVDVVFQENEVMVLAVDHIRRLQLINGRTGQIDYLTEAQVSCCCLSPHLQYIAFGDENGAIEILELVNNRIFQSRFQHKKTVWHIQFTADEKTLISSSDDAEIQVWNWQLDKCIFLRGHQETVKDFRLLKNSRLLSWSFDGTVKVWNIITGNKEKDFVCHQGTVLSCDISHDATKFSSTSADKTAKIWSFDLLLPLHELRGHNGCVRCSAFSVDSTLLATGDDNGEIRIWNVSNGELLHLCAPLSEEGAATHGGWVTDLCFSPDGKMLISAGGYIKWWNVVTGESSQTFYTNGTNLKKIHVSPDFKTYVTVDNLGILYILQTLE
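Material: reconstituted apoptosome with Apaf-1, cytochrome c, caspase-9, procaspase-3, dATP. Technique: Rh110 fluorescence intensity. Buffer or medium: pH 7.5 Hepes buffer with CHAPS, BSA, DTT. Times: 30 min plus 50 min, RT.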
UBC13 inh: UBC13 polyubiquitin chain formation inhibitors, primary screen, biochemical, TR-FRET, uHTS | Ubiquitin-conjugating enzyme E2 N (Homo sapiens), P61088 | inhibition, % at 20 µM | 0.47% of 330,000 active; in the data active means inhibition above about 45%, passing the limit was not always enough
SENP7 block: SENP7 protease inhibitors, primary screen, biochemical, luminescence, uHTS; 1.5% of 330,000 active; recombinant SENP7, Z-RLRGG-aminoluciferin luminescence, 40 min; inhibition, % at 5 µM; Sentrin-specific protease 7 (Homo sapiens), Q9BQF6;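 active means inhibition above about 50% at the single test dose, limit read from the data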
SENP8 block-2: human SENP8 protease inhibitors, primary screen, biochemical, fluorescence, Nedd8 protein substrate, uHTS | recombinant SENP8 | inhibition, % at 20 µM | AID 602440, 2012 | 0.64% of 360,000 active | Sentrin-specific protease 8 (Homo sapiens), Q96LD8; in the data active means inhibition mostly above about 40%, no sharp cut-off; inactive means mostly below about 27%
SENP6 block: SENP6 protease inhibitors, primary screen, biochemical, luminescence, uHTS. AID 2599, 2010. 1.8% of 330,000 active. Sentrin-specific protease 6 (Homo sapiens), Q9GZR1. inhibition, % at 10 µM. Recombinant SENP6 catalytic domain, aminoluciferin luminescence;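 active means inhibition above about 50% at the single tested dose, limit read from the data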
SENP8 confirm: SENP8 protease inhibitors, retest, confirmation, biochemical, luminescence, single concentration | shares compounds with SENP7 block | Recombinant SENP8, Z-RLRGG-aminoluciferin luminescence, 60 min | inhibition, % at 12.5 µM | 40% of 6,200 active;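 active means mean inhibition across replicates above about 50%, limit read from the data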
SENP6 confirm: SENP6 protease inhibitors, confirmation, biochemical, luminescence, single concentration | shares compounds with SENP7 block | recombinant SENP6, Z-RLRGG-aminoluciferin luminescence | inhibition, % at 12.5 µM | 58% of 6,200 active | AID 488915, 2010
SENP7 confirm: SENP7 protease inhibitors, retest, confirmation, biochemical, luminescence, single concentration | shares compounds with SENP7 block | inhibition, % at 12.5 µM | AID 488917, 2010 | recombinant SENP7, Z-RLRGG-aminoluciferin luminescence, 40 min | 69% of 6,200 active
Casp3 select: caspase-3 protease inhibitors, confirmation, selectivity assay for SENP inhibitor project, biochemical, single concentration | purified caspase-3, Z-DEVD-aminoluciferin luminescence, 60 min | inhibition, % at 12.5 µM | shares compounds with SENP7 block | 60% of 6,200 active;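 active means mean inhibition above about 50%, limit read from the data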
SENP luc ctr: interferes with luciferase luminescence in SENP counter-screen; Pre-incubated SENP8/Z-RLRGG-aminoluciferin, luciferase luminescence interference; shares compounds with SENP7 block; 39% of 6,200 active; inhibition, % at 12.5 µM; AID 488919;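 active means mean inhibition above about 50% when retested at one dose, limit read from the data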
Of the large screens only hits and unclear results are named; the others gave an inactive call (follow-up assays come after a bar, where shown).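 How the source made its calls, unless noted: active means mean inhibition above about 50% in the one-dose retest (limit read from the data); inactive means the rest.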

O=C(NC1=NCCS1)c1cc2ccccc2o1	SENP7 block 60, SENP6 block 53 | SENP8 confirm inactive | SENP6 confirm inactive | SENP7 confirm 81 | Casp3 select 77 | SENP luc ctr 58
O=C(Nc1nc2ccccc2[nH]1)c1ccc(Cl)cc1	SENP8 block-1 87, SENP7 block 90, SENP6 block 93 | SENP8 confirm inactive | SENP6 confirm 92 | SENP7 confirm 100 | Casp3 select 93 | SENP luc ctr inactive
O=C(Nc1nncs1)c1cc2c(s1)CCC2	none
CCOc1cccc(C(=O)Nc2ccc3ccccc3c2)c1	SENP8 block-1 88, SENP7 block 92, SENP6 block 93 | SENP8 confirm inactive | SENP6 confirm 66 | SENP7 confirm 99 | Casp3 select inactive | SENP luc ctr inactive
O=C(CCn1c(=S)[nH]c2cc3c(cc2c1=O)OCO3)NCCc1ccccc1Cl	none (no result: SENP8 block-1, Apaf-1 inh, UBC13 inh, SENP7 block, SENP6 block)
COc1ccc2oc(C(=O)N3CCc4ccccc43)c(C)c2c1	SENP8 block-1 96, SENP7 block 100, SENP6 block 96 | SENP8 confirm 72 | SENP6 confirm 88 | SENP7 confirm 96 | Casp3 select 85 | SENP luc ctr inactive
COc1cccc(C(=O)Nc2cccc(OCC(=O)O)c2)c1	SENP7 block 58 | SENP8 confirm 53 | SENP6 confirm inactive | SENP7 confirm 81 | Casp3 select 84 | SENP luc ctr 56
CCc1noc(C)c1C(=O)Nc1nc2c(F)cc(F)cc2s1	SENP8 block-1 83, SENP7 block 73, SENP6 block 90 | SENP8 confirm 52 | SENP6 confirm 86 | SENP7 confirm 98 | Casp3 select 87 | SENP luc ctr 51
Cc1ccc(COc2ccc(/C=N/O)cc2)cc1	SENP7 block 56.8, SENP6 block 70.3 | SENP8 confirm 70.6 | SENP6 confirm 69.9 | SENP7 confirm 86.5 | Casp3 select inactive | SENP luc ctr inactive
COc1ccc(CN2C(=O)CCC2(C)c2nnnn2Cc2ccccc2)cc1 (stereo not drawn)	none (no result: SENP8 block-1, Apaf-1 inh, UBC13 inh, SENP7 block, SENP6 block)
CCCC(=O)Nc1ccc(NC(=O)c2cc3ccccc3o2)c(OC)c1	SENP7 block 54 | SENP8 confirm inactive | SENP6 confirm inactive | SENP7 confirm inactive | Casp3 select inactive | SENP luc ctr inactive
COCCNC(=O)C1(C)CCCN(Cc2sc(C)nc2C)C1 (stereo not drawn)	none (no result: SENP8 block-1, Apaf-1 inh, UBC13 inh, SENP7 block, SENP6 block)
C#CCOCCOCCOCCNc1nc(N2CCOCC2)nc(N2CCN(C(=O)CCCCCCCCCCNC(=O)[C@@H](CCSC)n3cc(CCO)nn3)CC2)n1	none
O=S(=O)(c1cccc(-c2nc3n(n2)Cc2ccccc2-3)c1)N1CCCC1	none
Cc1c(OCc2ccc(C(=O)O)o2)ccc2c3c(c(=O)oc12)CCC3	SENP8 block-1 74, SENP6 block 82 | SENP8 confirm inactive | SENP6 confirm 84 | SENP7 confirm 84 | Casp3 select inactive | SENP luc ctr 57
